Assay outcomes from PubChem.
TbMetRS inhib: Trypanosoma brucei MetRS inhibition; purified T. brucei MetRS, ATP depletion, Kinase-Glo luminescence; inhibition, % at 11.9 µM; actives 0.4% (n = 360,000); AID 624268;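 active means inhibition above a per-plate cutoff of the control wells' mean inhibition plus 3 SD, cut at about 5.5% in these data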;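 further: 0% = DMSO wells median and 100% = median of wells with control inhibitor compound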
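Test system – parasite MetRS enzyme · Reagent – substrates ATP, L-methionine and bulk Escherichia coli tRNA · Doses – 11.9 µM compound single dose, 0.9% DMSO · Times – 15 min enzyme-compound preincubation, 2 h reaction, 10 min detection, 25 °C · Signal – Kinase-Glo luminescence, ATP depletion format · Controls – DMSO-only wells as low control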
aDG glyco up: increases alpha dystroglycan glycosylation. AID 624168. activation, % at 10 µM. actives 0.22% (n = 360,000). Pro5-aDG cells, alpha-DG glycosylation AlphaScreen (IIH6); 0% Pro5, 100% B10-LARGE cell signal;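 active means activation of at least 8% versus controls, or a plate z-score of at least 8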;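 further: Pro5 are CHO cells carrying HIG-tagged alpha-DG that lacks glycosylation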
MC4R ag barr: activates human MC4R beta-arrestin recruitment; P32245; U2OS MC4R beta-arrestin complementation, luminescence; percent of melanotan II response, DMSO zero; activation, % at 8.9 µM; actives 0.98% (n = 360,000);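 active means activation above a per-plate cutoff, the mean activation of sample wells on that plate plus 3 SD, cut at about 8% in these data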
Target sequence (P32245 whole entry, looked up): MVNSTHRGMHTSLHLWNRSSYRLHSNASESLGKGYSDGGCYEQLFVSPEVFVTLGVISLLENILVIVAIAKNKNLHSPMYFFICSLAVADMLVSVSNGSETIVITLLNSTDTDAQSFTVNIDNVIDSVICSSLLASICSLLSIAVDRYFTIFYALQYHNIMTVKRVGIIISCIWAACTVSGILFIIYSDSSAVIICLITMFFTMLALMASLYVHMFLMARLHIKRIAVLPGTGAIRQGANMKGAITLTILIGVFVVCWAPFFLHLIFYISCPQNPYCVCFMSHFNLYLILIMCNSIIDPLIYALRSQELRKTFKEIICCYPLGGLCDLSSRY
NTR1 agonist: activates human neurotensin receptor 1 | NTR1-U2OS beta-arrestin-GFP spot imaging, agonist mode | AID 493036 | activation, % at 20 µM | actives 0.17% (n = 330,000) | P30989;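 active means activation at or above 40% of the spot to cytoplasm intensity ratio, with at least 20 cells analyzed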;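 further: 0% = DMSO without peptide and 100% = 100 nM NTR1 peptide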
MC4R antag cAMP: human MC4R antagonism in cAMP assay. P32245. inhibition, % at 6.5 µM. MC4R-expressing cells, MTII-stimulated cAMP, LANCE TR-FRET. actives 0.48% (n = 360,000);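 active means inhibition above its plate's cutoff, the mean of tested wells on that plate plus 3 SD, cut at about 29% in these data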;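 further: 0% = Melanotan II alone and 100% = Melanotan II plus saturating MCL0020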
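Material: human MC4R-expressing U2OS cells. Probe or stimulus: Melanotan II challenge. Dosing: 6.5 µM single dose. Times: 30-min compound, 1-h challenge, 1-h detection, room temperature. Technique: TR-FRET with Eu-cAMP and labeled anti-cAMP, 671 nm. Replication: singlicate.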
H9c2 TAG inh: triacylglycerol accumulation inhibition; inhibition, % at 12.5 µM; H9c2 cells, Nile Red lipid (TAG) fluorescence; cells loaded with 200 µM oleic acid; actives 0.66% (n = 230,000); AID 651582;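 active means pattern-corrected inhibition of lipid staining of at least 50% with the nuclear-stain viability signal not falling by more than 50%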;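 further: 0% = DMSO wells and 100% = triacsin C control wells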
MC4R barr conf: human MC4R beta-arrestin agonism confirmation; shares compounds with MC4R ag barr; U2OS MC4R beta-arrestin recruitment, luminescence; scaled DMSO 0%, Melanotan II 100%; activation, % at 8.9 µM; actives 31% (n = 2,400); AID 602192;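 active means mean activation across replicates above the hit cutoff set in the earlier primary screen, cut at about 8% in these data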
MOR DOR agonist: activates mu-delta opioid heterodimer, MC4R agonist counter-screen; shares compounds with MC4R ag barr; U2OS PathHunter beta-arrestin, beta-gal luminescence; percent of deltorphin B response, DMSO zero; activation, % at 9.2 µM; actives 5.8% (n = 2,400); AID 602194;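 active means mean activation across replicates exceeds the hit threshold derived in the earlier primary screen, cut at about 18% in these data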;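 further: 100% = deltorphin B at 0.9 µM final and 0% = DMSO alone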
* hit, by the source's call; x = no result shown. Sampled rows, rich in hits. Any-hit rate of the full collection: about 2.4%.

SMILES | TbMetRS inhib | aDG glyco up | MC4R ag barr | NTR1 agonist | MC4R antag cAMP | H9c2 TAG inh | MC4R barr conf | MOR DOR agonist
COc1ccc(-n2nc(C(=O)NCC(=O)Nc3ccccn3)c3ccccc3c2=O)cc1Cl | 0 | 0 | 15* | 3 | -3 | 31 | 24* | 9
Cc1ccc(CN2CC(N3CCN(CC4CC4)CC3)CS2(=O)=O)cc1 (configuration not stated) | 0 | 3 | x | x | x | x | x | x
Cc1cc(NC(=O)COC(=O)c2ccccc2O)no1 | 0 | 0 | 1 | 1 | 8 | 0 | x | x
COc1cc(/C=N/N=C(/N)c2nonc2N)cc(Br)c1OCc1cccc(C)c1 | -1 | 0 | 5 | 8 | 9 | -19 | x | x
COC(=O)c1c(NC(=O)Nc2ccc(Cl)cc2)sc(C)c1C | 0 | 0 | 10* | -5 | 0 | 5 | 2 | 9
N#C/C(=C/c1ccc(N2CCCCC2)o1)C(=O)Nc1ccc(Cl)cc1 | -1 | 1 | 10* | -3 | -4 | x | 1 | 6
CCCC#Cc1ccc2c(c1)O[C@@H](CN(C)Cc1ccc3c(c1)OCO3)[C@H](C)CN([C@@H](C)CO)S2(=O)=O | -1 | 0 | -2 | x | 5 | 4 | x | x
COc1ccc(NC(=O)COC(=O)CCC2CCCCC2)cc1 | 0 | 0 | 9.9* | 0 | 7 | 2 | 0 | 8
Cc1cc(Cl)nc(-c2ccccc2)n1 | 0 | 0 | -1 | 0 | 1 | -1 | x | x
CC(COc1ccc(C(C)C)cc1)NC(=O)c1ccc(Br)o1 (configuration not stated) | 0 | 0 | 0 | 4 | 7 | -6 | x | x
O=C(CCl)N(Cc1ccccc1)c1ccccc1 | -1 | 0 | 20* | -1 | 0 | 34 | 15* | 18*
COc1cccc(/C=C/C(=O)N(C)CC(=O)Nc2ccc(Cl)c(C(F)(F)F)c2)c1 | 0 | 0 | 12* | 1 | -3 | 2 | 1 | 6
C[C@H](NC(=O)c1nc[nH]c1C(=O)N[C@@H](C)C(=O)OC(C)(C)C)C(=O)OCc1ccccc1 | 0 | 0 | 3 | 5 | 0 | 10 | x | x
C#CCn1c(=NC(=O)c2cccs2)sc2cccc(OCC)c21 | 0 | 0 | 24* | 7 | 19 | 4 | 4 | 2
O=C(Cn1c(=O)cnc2ccccc21)Nc1cccc(S(=O)(=O)N2CCOCC2)c1 | 1 | 1 | -2 | -3 | 7 | 7 | x | x
S=c1[nH]nc(COc2ccc(Cl)cc2)n1C1CCCCC1 | -1 | 0 | 11* | 5 | 4 | x | 1 | 7
COc1ccc(-c2cnc3c(NC(C)=O)cc(-c4cc(F)ccc4OC)cn23)cc1OC | -1 | 0 | 19* | x | -19 | 19 | 27* | 2
Cc1cccc(/C=N/NC(=O)c2cc(Br)ccc2OCc2ccccc2)n1 | 4 | 0 | 13* | 1 | 9 | x | -4 | 5
CCN(CC)CCNC(=O)c1ccc(NC(=O)Cc2ccc(OC)c(S(=O)(=O)N3CCOCC3)c2)cc1 | 0 | 0 | -1 | x | 4 | 2 | x | x
CCCCNC(=O)C1C(c2ccc(C(F)(F)F)cc2)=Nc2ccccc2N1C(=O)c1ccc2nc(C)[nH]c2c1 (configuration not stated) | 0 | 0 | x | x | x | x | x | x
COc1cc(-c2cc(NC=O)c3ncc(-c4ccc(C(C)=O)cc4)n3c2)ccc1O | 0 | 0 | 7 | x | 3 | 37 | x | x
O=C(N/N=C/c1ccc(F)cc1)c1cc(-c2ccccn2)nc2ccccc12 | 0 | 0 | 16* | 9 | 0 | -2 | 0 | 11
OC1c2c(F)cccc2N=C2CCCCN21 (configuration not stated) | 0 | 0 | -1 | x | 12 | -1 | x | x
Nc1[nH]c(C(=O)c2ccccc2)c(-c2ccc(Cl)c(F)c2)c1C(=O)NCCc1c[nH]c2ccccc12 | -1 | 0 | x | x | x | x | x | x
CCCc1c(C(=O)NNc2cc(C(F)(F)F)ccc2Cl)cnn1-c1ccccc1 | 0 | 0 | 27* | 6 | 3 | -9 | 6 | 6
SMILES | TbMetRS inhib | aDG glyco up | MC4R ag barr | NTR1 agonist | MC4R antag cAMP | H9c2 TAG inh | MC4R barr conf | MOR DOR agonist
CC(C)(C)S(=O)N1Cc2cc(C(=O)NCc3ccc(Oc4ccccc4)cc3)nc(-c3cccc(-c4cc5ccccc5o4)c3)c2[C@@H]1CCO (some centres not stated) | -1 | 0 | x | x | x | x | x | x
Cc1ccccc1NC(=O)c1sc(Cl)nc1-c1ccccc1 | 0 | 0 | -2 | 2 | 23 | 2 | x | x
Cc1coc2c(C)c3oc(=O)c(CCC(=O)N[C@H](C(=O)O)C(C)C)c(C)c3cc12 | 0 | 0 | -1 | x | -1 | 2 | x | x
COCCn1c(=NC(=O)/C=C/c2cccs2)sc2cc(NC(C)=O)ccc21 | -2 | 0 | 10* | 1 | 9 | x | 1 | 7
c1ccc(-c2sc3ccccc3c2-c2ccc(OCCN3CCCC3)cc2)cc1 | 0 | 2 | 14* | 8 | -2 | 38 | 32* | 10
Cc1ccc(NC(=O)COc2coc(CN3CCc4ccccc43)cc2=O)cc1Cl | 0 | 0 | 12* | 2 | 8 | -12 | 5 | 25*
O=C(Nc1ccc2oc(-c3ccccc3)nc2c1)c1ccccc1F | -2 | 0 | 0 | -3 | 7 | 34 | x | x
COc1ccc(OCC(O)CN2CCN(c3ccc(Cl)cc3)CC2)cc1 (configuration not stated) | 0 | 0 | 11* | -1 | 4 | x | 3 | 7
O=C(N/N=C\c1ccccc1F)c1ccc(-c2ccccc2)cc1 | 0 | 0 | 16* | 1 | 0 | 7 | 6 | 9
Cc1cnc2ccc(F)cc2c1 | 0 | 0 | x | x | x | x | x | x
COC(=O)N1CCCCC1c1cc(C(=O)NCc2cccnc2)no1 (configuration not stated) | 0 | 0 | -1 | x | 1 | 16 | x | x
Cc1c(C(=O)Nc2nccs2)oc2c(Cl)cccc12 | 0 | 0 | 22* | 6 | -9 | -14 | 1 | 6
Cc1ccccc1OCC(=O)N/N=C/c1cn(Cc2ccccc2)c2ccccc12 | 1 | 1 | 33* | 5 | -15 | x | 12* | 5
O=C(Nc1ccccc1OC(=O)c1ccc(Cl)cc1)c1ccc(Cl)cc1 | 0 | 0 | 36* | 5 | 11 | x | 8 | 3
O=C(Cn1cc(C(F)(F)F)ccc1=O)N/N=C/c1ccc(Cl)c(Cl)c1 | 0 | 0 | 13* | 0 | 19 | x | -1 | 9
CCOC(=O)C1=CCN(S(=O)(=O)c2ccc(Cl)cc2)C1c1ccccc1 (configuration not stated) | -1 | 0 | x | x | x | x | x | x
CC(=O)NC(c1ccc(F)c(F)c1)c1nc(-c2ccccc2C)cs1 (configuration not stated) | 0 | 1 | -2 | x | 9 | -3 | x | x
Cc1nnc(N2CCCC(C(=O)NCc3ccc(OC(C)C)cc3)C2)c2nn(-c3ccccc3)c(C)c12 (configuration not stated) | -1 | 2 | 12* | 13 | 8 | x | 4 | 3
